Screens from PubChem.
Shown are actives, neighbours in structure and some others; about 4.1% of the full set was active somewhere.
HCV NS3 hel inh: blocks Hepatitis C virus NS3 helicase unwinding. NS3 helicase DNA unwinding, Cy5 molecular beacon fluorescence. 290,000 compounds, 0.56% hits. inhibition, % at 10.9 µM;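 active means inhibition above the mean of all tested compounds plus 3 SD, set per campaign, cut at about 35% in these data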;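 further: 0% = DMSO wells and 100% = thioflavine S control wells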
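System: HCV NS3 helicase fragment; control set: DMSO and thioflavine S; technique: Cy5 fluorescence at 0 and 60 min, beacon hairpin quenching; reagent: beacon DNA duplex substrate plus ATP; replicates: singlicate; schedule: 1 h reaction at 25 °C, ATP-initiated; medium: MOPS buffer pH 6.5 with MgCl2, DTT, Tween20, BSA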
DNA FID counter-1: fluorescent intercalator displacement, NS3 helicase counter-screen | DNA fluorescent intercalator displacement, fluorescence | inhibition, % at 7.9 µM | 290,000 compounds, 0.17% hits | AID 1845;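 further: 0% = vehicle and 100% = reference compound; higher means more ethidium bromide displaced from hairpin DNA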
T cruzi inh: blocks replication of Trypanosoma cruzi; T. cruzi beta-gal in NIH3T3, luminescence, 90 h; inhibition, % (test concentration not listed); 300,000 compounds, 1.4% hits; AID 1885;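 active means mean inhibition across valid replicates above about 55%, limit read from the data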;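 further: signal also drops with host cell toxicity which is not excluded here; 0% = plate median of DMSO wells and 100% = zero luminescence signal; higher percent means less beta-gal luminescence so fewer parasites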
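Incubation – ≥90 h infection period, 3 h prior cell attachment · System – NIH/3T3 fibroblasts plus reporter T. cruzi · Doses – compound pinned at 50 nL/well, DMSO · Read-out basis – percent inhibition of parasite-derived β-gal signal · Signal – luminescent β-galactosidase signal after 60 min lysis · Also added – 5000 T. cruzi trypomastigotes/well · Medium – Low-serum DMEM with 2% FBS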
MEKK2 WT-MEK5: raises or lowers MEK5 binding to wildtype human MEKK2 PB1 domain | Q9Y2U5 | bead flow cytometry, Alexa488-MEK5 binding to MEKK2 WT; actives lie on both sides | binding response (% of control), % at 10 µM | 290,000 compounds, 1.1% hits; in the data active means binding response below about 67% or above about 130%
MEKK3 PB1 HTS: raises or lowers MEK5 binding to the human MEKK3 PB1 domain | bead-based flow cytometry, Alexa488-MEK5 binding to MEKK3; actives lie on both sides; 0 = blocked by unlabeled MEK5, 100 = vehicle | 290,000 compounds, 1.4% hits | binding response (% of control), % at 10 µM | Q99759;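 active means binding response more than 3 SD above or below the average of its plate-row segment, actives on both sides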;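 further: Alexa488 bead fluorescence after subtracting the streptavidin-only scavenger bead signal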
Target sequence (Q99759 whole entry, looked up, the tested form may be a part): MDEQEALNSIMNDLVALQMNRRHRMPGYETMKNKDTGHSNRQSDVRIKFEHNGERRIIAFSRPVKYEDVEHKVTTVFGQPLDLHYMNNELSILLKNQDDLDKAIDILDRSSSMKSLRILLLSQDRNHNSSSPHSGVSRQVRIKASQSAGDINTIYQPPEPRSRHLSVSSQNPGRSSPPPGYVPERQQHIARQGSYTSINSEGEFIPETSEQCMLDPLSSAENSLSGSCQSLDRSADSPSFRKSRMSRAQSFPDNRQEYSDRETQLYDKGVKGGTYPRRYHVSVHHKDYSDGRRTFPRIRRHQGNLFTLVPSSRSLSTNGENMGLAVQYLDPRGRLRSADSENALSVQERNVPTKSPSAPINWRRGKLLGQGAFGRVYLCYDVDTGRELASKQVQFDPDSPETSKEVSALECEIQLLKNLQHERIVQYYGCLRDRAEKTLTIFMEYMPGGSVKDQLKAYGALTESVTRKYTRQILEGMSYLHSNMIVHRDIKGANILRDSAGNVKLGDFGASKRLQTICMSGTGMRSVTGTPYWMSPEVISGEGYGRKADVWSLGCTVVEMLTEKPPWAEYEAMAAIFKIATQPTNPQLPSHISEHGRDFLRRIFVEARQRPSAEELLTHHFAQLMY
MEKK2mut PB1 HTS: signal of MEK5 binding to mutant human MEKK2 PB1 domain. bead flow cytometry, Alexa488-MEK5 binding to MEKK2 mutant. percent response, % at 10 µM. 290,000 compounds, 0.35% hits. AID 1530; in the data active means percent response above about 24%, passing the limit was not always enough
MEKK2wt confirm: raises or lowers MEK5 binding to wildtype human MEKK2, retest; shares compounds with MEKK3 PB1 HTS; bead flow cytometry, Alexa488-MEK5 binding to MEKK2 WT; actives lie on both sides; binding response (% of control), % at 10 µM; 5,900 compounds, 2.4% hits; AID 1892; in the data active means binding response below about 16% or above about 210%; inactive means in between
MEKK2mut confirm: signal of MEK5 binding to mutant human MEKK2, retest; shares compounds with MEKK3 PB1 HTS; bead flow cytometry, Alexa488-MEK5 binding to MEKK2 mutant; percent response, % at 10 µM; 5,900 compounds, 2% hits; in the data active means percent response mostly above about 71%, no sharp cut-off; inactive means mostly below about 38%;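 further: higher means compound restores mutant binding toward wildtype level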
MEKK3 confirm: confirmation of inhibitors of MEK5 binding to human MEKK3 | AID 1894 | bead flow cytometry, Alexa488-MEK5 binding to MEKK3; active compounds read low | 5,900 compounds, 1.8% hits | binding response (% of control), % at 10 µM | shares compounds with MEKK3 PB1 HTS;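 active means binding response below 72% of control, or above a set upper limit, though filed actives all read lower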;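 further: 100% = DMSO only wells and 0% = binding blocked by excess unlabeled MEK5; lower values mean stronger disruption of MEK5 binding to MEKK3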
NS3 hel confirm: confirmation of Hepatitis C virus NS3 helicase inhibitors | shares compounds with HCV NS3 hel inh | NS3 helicase DNA unwinding, Cy5 molecular beacon fluorescence | inhibition, % at 10.9 µM | 1,600 compounds, 31% hits;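 active means inhibition above the mean of all tested compounds plus 3 SD, cutoff set per campaign, cut at about 36% in these data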
DNA FID counter-2: intercalator displacement, NS3 helicase counter-screen; inhibition, % at 7.9 µM; DNA fluorescent intercalator displacement, fluorescence; 1,600 compounds, 4% hits; shares compounds with HCV NS3 hel inh;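 further: 0% = vehicle and 100% = reference compound; higher means more displacement of ethidium bromide from the DNA hairpin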
DNA FID DR: displaces fluorescent intercalator from DNA, HCV helicase counter-screen; 120 tested, under 10 active; fluorescent intercalator displacement from DNA, fluorescence; AID 2172; shares compounds with HCV NS3 hel inh; IC50, µM; call rule not given here
Numbers without * were called inactive; · = no result given; ! = not confirmed by another sample; [ ] = dose if it differs, or a comment. Unless noted, no stated cut-off is given here; in the data, active means inhibition above about 37%; inactive means the rest.

SMILES	HCV NS3 hel inh	DNA FID counter-1	T cruzi inh	MEKK2 WT-MEK5	MEKK3 PB1 HTS	MEKK2mut PB1 HTS	MEKK2wt confirm	MEKK2mut confirm	MEKK3 confirm	others
COc1ccc(Cn2c(N)c(C(=O)NCc3ccco3)c3nc4ccccc4nc32)cc1OC	19	-34	·	·	·	·	·	·	·
CC1=Nc2ccccc2/C1=C/c1c(O)[nH]c(=O)[nH]c1=O	1	-3	-1	99	98	2	·	·	·
CSc1ccc(CN2CCN(C(=O)COc3cccc(C)c3)CC2)cc1	-5	-14	33	103	100	2	·	·	·
C=CCN1C(=O)/C(=C/c2ccc(Br)s2)C(=O)NC1=S	46*	-11	-10	93	100	2	·	·	·	NS3 hel confirm=68*;DNA FID counter-2=9
CNc1ccc2nc3ccccc3[n+](C)c2c1	18	-114	59*	2.0*[inhibitor]	88	-5	95	6	94
Cn1c(O)c(/C=C2/C=CC=N2)c(=O)[nH]c1=O	-12	-1	-7	93	97	-1	·	·	·
C[C@]12CCC3=C4CCC(=O)C=C4CC[C@H]3C1CC[C@@H]2O (some centres undefined)	13	-13	-4	104	105	0	·	·	·
NS(=O)(=O)OC(CCc1ccccc1)C(Cl)(Cl)Cl (centres undefined)	-8	0	-11	90	94	-5	·	·	·
O=C(N/N=C/c1c(O)n(CCC2=CCCCC2)c(=S)[nH]c1=O)c1ccccc1	40*	-24	1	108	154*	0	99	-2	104	NS3 hel confirm=99*;DNA FID counter-2=4;DNA FID DR=>79
CCN1C(=O)N(CC)C(=O)C2(Cc3ccccc3N3CCN(c4ccccc4)CC32)C1=O (centres undefined)	45*	-27	-4	97	101	4	·	·	·	NS3 hel confirm=-20;DNA FID counter-2=-32
CCCCC(=O)N/N=C/c1c(O)n(CC)c(=S)[nH]c1=O	-7	2	-7	1.0*[inhibitor]	2.0*[inhibitor]	-1	100	-1	103
CCOC(=O)c1c(/N=C/c2c(O)n(-c3ccccc3F)c(=S)[nH]c2=O)sc2c1CCCC2	-1	-2	-1	64*[inhibitor]	91	-34	51	-23	92
CN1CCN(c2ccc3c(c2)S(=O)(=O)c2ccccc2C3=O)CC1	·	·	24	96	93	-5	·	·	·
O=C(O)CC1OCC=C2CN3CCC45C6=CC(=O)C(=O)C([N+](=O)[O-])=C6NC4C1C2CC35 (centres undefined)	19	-2	7	99	95	-4	·	·	·	NS3 hel confirm=-16;DNA FID counter-2=17
COc1ccc(CCN(C)Cc2ccc(F)cc2F)cc1OC	2	0	35	99	102	2	·	·	·
COc1ccc(CC2(CCc3ccncc3)C(=O)NC(=O)NC2=O)cc1	-6	-5	-1	85	85	-8	·	·	·
CCN(CC)c1ccc(CN(C)CCc2ccc(OC)c(OC)c2)cc1	-9	7	61*	135*	115	24*	114	7	107
OCCNCCc1c[nH]c2ccc(OCc3ccccc3)cc12	-78	7	4	164*	109	31*	167	30	108
O=C(N/N=C/c1c(O)n(-c2ccccc2)c(=S)[nH]c1=O)c1ccccc1	12	-21	-34	103	107	1	·	·	·
CCCCCn1c(=O)c(C(=O)Nc2ccccc2C)c(O)c2ccccc21	15	-8	-1	100	100	-1	·	·	·
COc1ccc(N2CCN(CCCN)CC2)cc1	0	7	29	152*	104	23	162	34	108
C=CCN1C(=O)/C(=C\c2ccc(N3CCOCC3)o2)C(=O)NC1=S	-8	-6	-18	94	95	-2	·	·	·
CC/C(=N\N1CCN(C)CC1)c1c(O)[nH]c(=O)[nH]c1=O	-3	2	-9	105	140*	0	104	4	100
COc1ccc(OC)c(N2C(=O)/C(=C/c3ccco3)C(=O)NC2=S)c1	44*	-1	-4	66*[inhibitor]	85	-25	98	2	100	NS3 hel confirm=104*;DNA FID counter-2=62*
CC(C)c1ccc(-n2c(O)c(C=NC(CCS(C)=O)C(=O)O)c(=O)[nH]c2=S)cc1 (centres undefined)	40*	-13	-10	87	93	-8	·	·	·	NS3 hel confirm=-8;DNA FID counter-2=12
SMILES	HCV NS3 hel inh	DNA FID counter-1	T cruzi inh	MEKK2 WT-MEK5	MEKK3 PB1 HTS	MEKK2mut PB1 HTS	MEKK2wt confirm	MEKK2mut confirm	MEKK3 confirm	others
CCOc1cc2c(cc1OCC)-n1cccc1C(c1ccc(C(C)C)cc1)NC2 (centres undefined)	-71	32	48	141*	103	20	145	22	107
CN1C[C@H](CO)C[C@@H]2c3cccc4[nH]cc(c34)C[C@H]21	19	-6	-5	104	101	9	·	·	·
COC(=O)CCCC(NC(=S)N1CC2C[C@@H](C1)Cn1c2cccc1=O)C(=O)OC (some centres undefined)	-10	-8	2	107	109	6	·	·	·
OC(CN1CCCCC1)c1c[nH]c2ccccc12 (centres undefined)	-6	-10	5	109	107	8	·	·	·
C=CCN1C(=O)NC(=O)/C(=C/c2ccc(OC)c(CSc3ccccn3)c2)C1=O	9	-6	0	80	80*[inhibitor]	-20	99	-2	99
CN1CCN(c2ccc(Cl)cc2N)CC1	6	12	27	101	97	-4	·	·	·
CC(C)(C)N1C(=O)NC(=O)/C(=C\c2ccc3c(c2)CCN3CCCCl)C1=O	97*	-27	7	77	91	-6	·	·	·	NS3 hel confirm=-12;DNA FID counter-2=4
